One block for each molecule: values may come before it.
Experiments:
MCF7:TAM1 spheroids = test: Spheroid growth assay; type: cell-based; conditions: 10 nM, 14 days, ATP content
Outline: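 MCF7:TAM1 cells, maintained in phenol red-free stripped RPMI-1640 containing 1 μM of the selecting antiestrogen, were plated at 1000–1500 cells/well in ultra-low-attachment round-bottom plates. Spheroids grew untreated for 1–3 days. Half the medium was then replaced with 2× treatment medium, and 1× treatment was repeated every 2–3 days over 14 days; vehicle was 0.01% DMSO. Viability was read by CellTiter-Glo 3D luminescence, normalized to vehicle (1.0) and background (0.0). Three biological and analytical replicates were run, analysed by one-way ANOVA versus vehicle.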

[1] = Preliminary PK screen, plasma and brain concentrations by LC-MS/MS; type: in vivo, C57BL/6 mice; conditions: for concentration in the brain: 0.5 and 2 h, 100 mg/kg oral
ERE-luciferase = type: cell-based; conditions: MCF7:WS8, in competition with 1 nM E2
Outline: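 MCF7:WS8 cells were grown 3 days in phenol red-free RPMI-1640 with stripped FBS, plated at 1 × 10^5 cells/well, and held 24 h. They were then co-transfected for 6 h (Lipofectamine 2000, Opti-MEM) with pERE-luciferase (three Xenopus vitellogenin A2 EREs driving firefly luciferase) and pRL-TK Renilla. Cells were treated with test compound plus 1 nM E2 for 18 h before dual-luciferase readout.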

ERα [2] = target: T1, ERα (Homo sapiens, UniProt P03372); test: ER in-cell western; type: cell-based; conditions: MCF7:WS8, 24 h treatment
T1 sequence (P03372 1-595): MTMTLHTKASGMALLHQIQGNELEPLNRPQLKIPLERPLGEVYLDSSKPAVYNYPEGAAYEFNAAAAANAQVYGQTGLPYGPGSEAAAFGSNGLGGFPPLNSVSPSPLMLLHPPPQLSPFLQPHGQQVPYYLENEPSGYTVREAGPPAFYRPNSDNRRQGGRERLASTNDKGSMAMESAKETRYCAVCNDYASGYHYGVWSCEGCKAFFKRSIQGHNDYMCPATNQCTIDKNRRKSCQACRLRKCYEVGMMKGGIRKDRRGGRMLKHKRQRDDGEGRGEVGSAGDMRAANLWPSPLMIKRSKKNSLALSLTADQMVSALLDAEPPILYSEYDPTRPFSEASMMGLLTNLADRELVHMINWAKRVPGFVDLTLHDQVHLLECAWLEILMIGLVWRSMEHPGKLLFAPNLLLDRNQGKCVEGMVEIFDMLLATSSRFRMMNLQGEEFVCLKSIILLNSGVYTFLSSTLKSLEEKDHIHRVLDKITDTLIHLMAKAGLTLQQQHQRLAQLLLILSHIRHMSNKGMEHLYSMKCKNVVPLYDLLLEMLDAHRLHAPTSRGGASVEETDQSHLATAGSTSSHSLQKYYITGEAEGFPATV
Outline: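 MCF7:WS8 cells were stripped for 2 days (phenol red-free medium, stripped FBS), plated at 2.5 × 10^4 cells/well, grown 48 h, then treated 24 h. They were fixed and stained with anti-ERα (H10) by the in-cell western protocol. The IRDye 800CW signal was normalized to CellTag 700 stain.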

MCF7:5C cells = test: DNA content assay, 2D growth inhibition of MCF7:5C cells; type: cell-based; conditions: for growth inhibition, result in words: 2D culture
Outline: (§1)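 Cells were seeded at 5000/well in 96-well plates and treated with 0.01% (v/v) DMSO vehicle or serially diluted test compound. MCF7:WS8 cells were estrogen-stripped for 2 days beforehand (phenol red-free RPMI-1640, stripped FBS) and read on day 5. MCF7:5C cells, kept in phenol red-free RPMI-1640 with charcoal:dextran-stripped FBS, were read on day 7. Lysis was at −80 °C overnight, then Hoechst 33258 fluorescence was measured in TNE buffer. Data were normalized to vehicle and no cells, from ≥3 biological and analytical replicates.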

MCF7:WS8 cells = test: DNA content assay, 2D growth inhibition of MCF7:WS8 cells; type: cell-based; conditions: for growth inhibition, result in words: MCF7:WS8, 2D culture
Outline: as §1

[3] = system: T47D:WT, T47D:TYS (Y537S) and T47D:TDG (D538G) cells; test: Spheroid growth assay; type: cell-based; conditions: 10 nM, 11 days treatment
Full PK analysis of 37d = type: in vivo, CD-1 mice; conditions: CD-1, mouse, plasma, po, 50 mg/kg
Outline: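 Test compound was given orally at 50 mg/kg as a solution in water and 10% SBE-β-CD/PEG-400 (9:1 v/v). Plasma was sampled at 10 time points. Samples were diluted in 50% acetonitrile, with working standards serially diluted in 50% acetonitrile in water, and quantified by LC-MS/MS.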

ERα [4] = target: T1, ERα; test: ER western assay with proteasomal inhibitor MG-132 in MCF7:WS8 cells; type: cell-based; conditions: MCF7:WS8, 10 nM, MG-132 1 μM, western blot

SMILES: Cc1cc(F)cc(C)c1C(=O)c1sc2cc(O)ccc2c1Oc1ccc(OCCN2CC(CF)C2)cc1 [30f, (4-Fluoro-2,6-dimethylphenyl)(3-(4-(2-(3-(fluoromethyl)azetidin-1-yl)ethoxy)phenoxy)-6-hydroxybenzo[b]thiophen-2-yl)-methanone]
- inhibition of spheroid growth, in words (MCF7:TAM1 spheroids): greater efficacy
- concentration in the brain [1]: 600 to 750 nM

SMILES: Cc1cc(F)cc(C)c1C(=O)c1sc2cc(O)ccc2c1Oc1ccc(OCCN2CC[C@@H](CF)C2)cc1 [30m, (R)-(4-Fluoro-2,6-dimethylphenyl)(3-(4-(2-(3-(fluoromethyl)-pyrrolidin-1-yl)ethoxy)phenoxy)-6-hydroxybenzo[b]thiophen-2-yl)-methanone]
- antagonism of ERE-luciferase induction by E2, potency in words (ERE-luciferase): lower potency

SMILES: O=C(c1ccc(OCCN2CCCCC2)cc1)c1c(-c2ccc(O)cc2)sc2cc(O)ccc12 [compound 6, raloxifene, reference compound]
- growth inhibition, result in words (MCF7:5C cells): cross-resistant

SMILES: Cc1ccccc1C(=O)c1sc2cc(O)ccc2c1Oc1ccc(OCCN2CC[C@@H](CF)C2)cc1 [30l, (R)-(3-(4-(2-(3-(Fluoromethyl)pyrrolidin-1-yl)ethoxy)phenoxy)-6-hydroxybenzo[b]thiophen-2-yl)(o-tolyl)methanone]
- growth inhibition, result in words (MCF7:WS8 cells): superior potency and efficacy to 2
- growth inhibition, result in words (MCF7:5C cells): superior potency and efficacy to 2

SMILES: Cc1cc(F)cc(C)c1C(=O)c1sc2cc(O)ccc2c1Oc1ccc(OC2CN(C3CC3)C2)cc1 [37f, (3-(4-((1-Cyclopropylazetidin-3-yl)oxy)phenoxy)-6-hydroxybenzo[b]thiophen-2-yl)(4-fluoro-2,6-dimethylphenyl)-methanone]
- ERα degradation by ICW, result in words (ERα [2]): low efficacy
- antagonism of ERE-luciferase induction by E2, potency in words (ERE-luciferase): lower potency
- growth inhibition, result in words (MCF7:WS8 cells): potent and effective
- growth inhibition, result in words (MCF7:5C cells): loss of efficacy

SMILES: O=C(c1ccc(O)cc1)c1sc2cc(O)ccc2c1Oc1ccc(OCCN2CC(CF)C2)cc1 [30g, (3-(4-(2-(3-(Fluoromethyl)azetidin-1-yl)ethoxy)phenoxy)-6-hydroxybenzo[b]thiophen-2-yl)(4-hydroxyphenyl)methanone]
- growth inhibition, result in words (MCF7:5C cells): lost efficacy

SMILES: Cc1cc(F)cc(C)c1C(=O)c1sc2cc(O)ccc2c1Oc1ccc(OC2CN(CCCF)C2)cc1 [37d, (4-Fluoro-2,6-dimethylphenyl)(3-(4-((1-(3-fluoropropyl)azetidin-3-yl)oxy)phenoxy)-6-hydroxybenzo[b]thiophen-2-yl)methanone]
- efficacy in T47D spheroids, in words [3]: equally as effective as the SERDs, fulvestrant (2) and GDC-0927 (3b), and as the SERM 1b
- half-life (Full PK analysis of 37d): 4.5 h
- inhibition of spheroid growth, in words (MCF7:TAM1 spheroids): greater efficacy
- proteasome dependence of ERα degradation, in words (ERα [4]): coadministration of a proteasome inhibitor blocked the actions
- concentration in the brain [1]: exceeded 1 μM

Second part, led by results:

- ERα degradation by ICW, result in words (ERα [2]): reduced efficacy
SMILES: Cc1cc(F)cc(C)c1C(=O)c1sc2cc(O)ccc2c1Oc1ccc(OCCN2CC[C@H](CF)C2)cc1 [30n, (S)-(4-Fluoro-2,6-dimethylphenyl)(3-(4-(2-(3-(fluoromethyl)-pyrrolidin-1-yl)ethoxy)phenoxy)-6-hydroxybenzo[b]thiophen-2-yl)-methanone]

- ERα degradation by ICW, result in words (ERα [2]): reduced efficacy
SMILES: Cc1cc(O)ccc1C(=O)c1sc2cc(O)ccc2c1Oc1ccc(OCCN2CC(CF)C2)cc1 [30h, (3-(4-(2-(3-(Fluoromethyl)azetidin-1-yl)ethoxy)phenoxy)-6-hydroxybenzo[b]thiophen-2-yl)(4-hydroxy-2-methylphenyl)-methanone]
- antagonism of ERE-luciferase induction by E2, potency in words (ERE-luciferase): lower potency

- ERα degradation by ICW, result in words (ERα [2]): did not induce ER degradation
SMILES: Cc1ccccc1C(=O)c1sc2cc(O)ccc2c1Oc1ccc(OCCN2CCCCC2)cc1 [30o, (6-Hydroxy-3-(4-(2-(piperidin-1-yl)ethoxy)phenoxy)benzo[b]-thiophen-2-yl)(o-tolyl) Methanone]
- growth inhibition, result in words (MCF7:5C cells): did not inhibit growth

- ERα degradation by ICW, result in words (ERα [2]): reduced efficacy
SMILES: Cc1ccccc1C(=O)c1sc2cc(O)ccc2c1Oc1ccc(OCCN2CCC2)cc1 [30a, (3-(4-(2-(Azetidin-1-yl)ethoxy)phenoxy)-6-hydroxybenzo[b]-thiophen-2-yl)(o-tolyl)methanone]
- growth inhibition, result in words (MCF7:5C cells): significantly reduced efficacy

- IC50 (MCF7:WS8 cells; MCF7:WS8, 96 h, read-out: pIC50, inhibition of cell growth (converted)): 0.631 to 1.58 nM
- IC50 (MCF7:5C cells; 144 h, read-out: pIC50, inhibition of cell growth (converted)): 0.631 to 1.58 nM
- concentration in the brain, in words ([1]; 30 min, s.c.): below the limit of quantification
SMILES: C[C@]12CC[C@@H]3c4ccc(O)cc4C[C@@H](CCCCCCCCC[S+]([O-])CCCC(F)(F)C(F)(F)F)[C@H]3[C@@H]1CC[C@@H]2O (stereo partly drawn) [compound 2, fulvestrant, reference compound]
- inhibition of spheroid growth, in words (MCF7:TAM1 spheroids): greater efficacy
